# Assay outcomes as filed in PubChem.
# Hits are enriched below; roughly 5.8% of the tested compounds scored in any of these assays.
# 14-3-3 Bad PPI = inhibitors of 14-3-3 zeta/Bad binding, primary screen, biochemical, TR-FRET, bovine 14-3-3 zeta; 14-3-3 protein zeta/delta (Bos taurus), P63103; TR-FRET 14-3-3zeta/Dy647-pBad peptide displacement, 1 h; inhibition, % at 21.7 µM; 220,000 compounds, 0.71% hits;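 active means inhibition above about 70%, limit read from the data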;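 further: 0% = full 14-3-3 plus peptide FRET controls and 100% = background without 14-3-3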
# Target sequence (P63103 whole entry, looked up): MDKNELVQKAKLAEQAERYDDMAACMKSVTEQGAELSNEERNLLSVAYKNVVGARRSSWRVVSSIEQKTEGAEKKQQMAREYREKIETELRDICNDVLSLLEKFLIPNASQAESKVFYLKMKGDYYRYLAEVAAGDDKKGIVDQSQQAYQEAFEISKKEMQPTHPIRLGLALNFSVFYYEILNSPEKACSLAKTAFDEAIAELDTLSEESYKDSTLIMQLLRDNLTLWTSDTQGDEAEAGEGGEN
# KCC2 mod = KCC2 cotransporter modulators, thallium flux, primary screen, cell-based, HEK293 KCC2, FluoZin-2 fluorescence, MLSMR | KCC2 cells, thallium flux FluoZin-2 fluorescence | B-score of Tl+ flux slope (higher = more flux/activation; lower = inhibition) at 10 µM | 190,000 compounds, 2.2% hits;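 active means thallium flux slope and its plate-corrected score both differing from the plate sample mean at a set confidence after two filtering rounds, in either direction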;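 further: slope of fluorescence scaled to starting intensity during 10 to 20 s after thallium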
# WT yeast gro inh = growth inhibition of WT strain, primary screen, mitochondrial fusion inhibitor project, WT and mutant strains, chemical genetic | mitochondrial fusion phenotypic screen | inhibition, % at 10 µM | 190,000 compounds, 2.1% hits | AID 1362, 2008; in the data active means inhibition above about 58%; tested in S. cerevisiae
# RBBP9 inhibitor = human RBBP9 inhibitors, primary screen, biochemical, fluorescence polarization, FP-Rh probe, HTS | recombinant RBBP9 | inhibition, % at 7.94 µM | 220,000 compounds, 0.2% hits;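 active means inhibition above the campaign mean of all tested compounds plus 3 SD, cut at about 14% in these data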;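 further: plate controls were DMSO wells with RBBP9 for no effect and wells lacking RBBP9 protein for full effect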
#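 Assay system: recombinant human RBBP9; Reagent: Serine-hydrolase probe FP-Rh, 375 nM pre-mixing; Doses: 7.94 µM single dose, 0.794% DMSO; Incubation: 30 min then 45 min, 25 °C; Detection: fluorescence polarization (mP), excitation 525 nm, emission 598 nm; Evaluation: percent inhibition from mP, scaled between DMSO and no-protein wells.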
# p47phox inh = p47phox/p22phox peptide binding inhibitors, primary screen, biochemical, uHTS, NADPH oxidase regulatory subunit; inhibition, % at 24.7 µM; fluorescence polarization, 2 h; Neutrophil cytosol factor 1 (Homo sapiens), P14598; 220,000 compounds, 0.53% hits;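 active means inhibition above about 30%, limit read from the data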;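 further: 0% = p47phox with labelled peptide and 100% = labelled peptide alone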
# Target sequence (P14598 whole entry, looked up): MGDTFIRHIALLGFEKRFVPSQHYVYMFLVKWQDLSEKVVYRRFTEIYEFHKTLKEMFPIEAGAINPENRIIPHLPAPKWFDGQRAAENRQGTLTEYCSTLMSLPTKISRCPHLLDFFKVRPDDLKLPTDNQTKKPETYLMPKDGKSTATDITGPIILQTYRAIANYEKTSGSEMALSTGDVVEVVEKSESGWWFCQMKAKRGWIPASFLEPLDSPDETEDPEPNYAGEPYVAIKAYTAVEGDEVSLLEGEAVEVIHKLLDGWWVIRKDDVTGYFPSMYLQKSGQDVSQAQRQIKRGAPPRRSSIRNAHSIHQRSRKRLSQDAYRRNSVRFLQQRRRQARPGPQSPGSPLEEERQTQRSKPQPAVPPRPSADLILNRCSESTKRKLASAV
# ROMK primary = ROMK potassium channel modulators, primary screen, cell-based, thallium flux, MLSMR library. ATP-sensitive inward rectifier potassium channel 1 (Homo sapiens), P48048. Tet-inducible ROMK, thallium flux fluorescence; actives lie on both sides. B-score at 10 µM. 130,000 compounds, 2% hits. AID 1918, 2009;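 active means signal ratio slope over the read window, or its plate-corrected B-score, at least 3 SD from the plate mean, either direction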;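 further: B-score of the F/F0 ratio slope over 7 to 12 s after thallium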
# KCC2 secondary = KCC2 modulators in sodium-free buffer, confirmation, cell-based, HEK293 KCC2, thallium flux, secondary assay | shares compounds with KCC2 mod | FluoZin2 fluorescence; stronger effect = higher value | normalised thallium flux (F/F0 slope) at 10 µM | 3,700 compounds, 15% hits | AID 1713, 2009;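 active means thallium flux slope above the same plate's solvent-only control mean plus 3 SD; inconclusive means the two replicate wells disagree; inactive means no significant difference from solvent-only control wells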
# KCC2 bumet counter = thallium flux persisting under bumetanide in KCC2 cells, confirmation, counter-screen for KCC2 modulator project, cell-based, HEK293 KCC2, FluoZin2, secondary assay 3 | 3,700 compounds, 49% hits | AID 1714, 2009 | normalized thallium flux at 10 µM | HEK293-KCC2 + bumetanide/ouabain; stronger effect = higher value | shares compounds with KCC2 mod;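 active means thallium entry rate above the same plate's blocked-transporter control wells by more than 3 SD; inconclusive means the two repeat wells disagree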;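 further: raw slope of fluorescence over initial fluorescence between 10 and 20 s after thallium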
# KCC2 sec2 = KCC2 modulators without ouabain present, confirmation, cell-based, HEK293 KCC2, thallium flux, FluoZin2, secondary assay 2. AID 1715, 2009. shares compounds with KCC2 mod. normalized thallium flux at 10 µM. thallium flux FluoZin2 fluorescence; actives lie on both sides; F/F0 rise rate, 10–20 s post-thallium. 3,700 compounds, 23% hits;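 active means thallium flux slope more than 3 SD above or below the plate's solvent-only control mean, mostly below; inconclusive means the two repeat wells disagreed; inactive means no significant shift from solvent-only controls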;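 further: raw slope with 0.1% DMSO as baseline and bumetanide as block control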
# HEK293 Tl flux = thallium flux modulation in parental HEK cells, confirmation, counter-screen for KCC2 modulator project, cell-based, counterscreen 1; HEK293 parental cells, thallium flux FluoZin2, ouabain; baseline-ratio fluorescence slope, 10–20 s after thallium; 3,700 compounds, 46% hits; thallium flux rate (normalised fluorescence) at 10 µM; AID 1716, 2009; shares compounds with KCC2 mod;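 active means thallium flux rate significantly above the same plate's solvent-only control wells, beyond their mean plus 3 SD; inconclusive means the two replicate wells gave conflicting results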
# KCC2 retest ouab = KCC2 inhibitors and activators, ouabain retest, confirmation, HEK-KCC2 cells; AID 1717, 2009; shares compounds with KCC2 mod; 3,700 compounds, 48% hits; HEK293-KCC2, thallium flux FluoZin2 fluorescence; bidirectional: low = inhibitor, high = activator; raw Tl+ flux slope (below DMSO = inhibition, above = activation) at 10 µM;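 active means thallium flux slope beyond 3 SD from same-plate DMSO control mean in most replicates, usually higher, sometimes lower; inconclusive means repeat tests gave conflicting results; inactive means no significant difference from controls in most replicates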;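 further: slope of initial-normalized fluorescence between seconds 10 and 20 after thallium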
# HEK293 Tl flux2 = native HEK Tl+ uptake effects, second counter-screen – HEK cells, counterscreen 2, counter-screen for KCC2 modulator project, confirmation; shares compounds with KCC2 mod; HEK293 parental, thallium flux FluoZin-2 fluorescence slope; thallium flux slope at 10 µM; 3,700 compounds, 33% hits;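 active means thallium flux slope above the same plate's solvent-control mean plus 3 SD in both duplicate wells; inconclusive means duplicate wells that disagreed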;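 further: run without ouabain in cells lacking the KCC2 cotransporter; slope of fluorescence scaled to its starting value between 10 and 20 s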
# * hit, by the source's call; ? = inconclusive; . = not tested or not shown.
SMILES,14-3-3 Bad PPI,KCC2 mod,WT yeast gro inh,RBBP9 inhibitor,p47phox inh,ROMK primary,KCC2 secondary,KCC2 bumet counter,KCC2 sec2,HEK293 Tl flux,KCC2 retest ouab,HEK293 Tl flux2
Cc1cccc(-n2c(=S)[nH]c3sc4c(c3c2=O)CCc2ccccc2-4)c1,-19.9,21.4*,26.9,2.0,-6.5,0.792,0.0197*,0.0463*,0.0354,0.0399*,0.0433*,0.0175*
COc1cc2oc(=O)ccc2c(OC)c1CC(O)C(C)(C)O (stereo not drawn),-3.0,-0.123,.,.,-5.0,.,.,.,.,.,.,.
CCOc1ccc(C(C)=O)cc1CN1C(=O)C(=O)N(CC)C1=O,13.5,1.1,0.0,-9.8,-1.5,0.0321,.,.,.,.,.,.
Oc1ccc(-c2nc(-c3ccc(O)c(O)c3)cs2)cc1,7.8,-3.54*,-10.4,13.9,-22.5,.,0.00946,0.00753,?,0.00624,0.014*,0.01
O=C(NC(=S)N1CCCc2ccccc21)c1ccccc1,-3.4,.,30.0,-3.1,-3.2,.,.,.,.,.,.,.
COc1ccc(C(=O)c2cn[nH]c2-c2cc(Cl)ccc2O)cc1,-2.4,-5.07*,3.7,-0.4,-3.6,.,0.00993,0.00602,0.0329,0.0072,0.0221,0.0107
NS(=O)(=O)c1cccc(NC(=S)NC(=O)C23CC4CC(CC(C4)C2)C3)c1,-6.8,-0.533,4.7,-9.4,-9.3,0.022,.,.,.,.,.,.
O=C(Nc1ccccc1)c1ccc(S(=O)(=O)NCc2ccco2)cc1,-0.2,.,0.1,-7.8,-7.4,.,.,.,.,.,.,.
O=C(Nc1ccccc1O)c1ccc(NS(=O)(=O)c2cccc3cccnc23)cc1,-3.1,0.638,-10.5,-6.8,-29.3,.,.,.,.,.,.,.
CN(C)NC(=S)Nc1cccc(C(F)(F)F)c1,-2.8,0.205,.,-5.9,-12.8,.,.,.,.,.,.,.
Cc1ccc(/C=N/n2c(-c3cccc(Cl)c3)n[nH]c2=S)o1,-2.4,45.1*,.,-6.9,-2.7,.,0.00656,0.046*,0.0324,0.0294*,0.0401*,0.0205*
COc1cccc2sc(Nc3nnc(-c4ccccc4Cl)o3)nc12,-3.0,79.6*,8.6,-6.5,-20.2,.,0.0439*,0.129*,0.0994*,?,0.103*,0.113*
CCOC(=O)SC1=N/C(=C\c2ccc(N(C)C)cc2)C(=O)S1,0.0,19.4*,20.0,3.2,-81.6,.,0.017*,0.0211*,0.0295,0.0134*,0.0285*,0.0106*
COc1ccccc1Oc1nc2c(c(=O)n(Cc3ccccc3F)c(=O)n2C)n1C,-3.8,6.08,39.4,-3.6,-37.2,.,.,.,.,.,.,.
Nc1nc(=S)c2ncn(C3CCCC3)c2[nH]1,-15.4,1.15,.,1.9,-17.5,.,.,.,.,.,.,.
O=C(CCc1ccccc1)c1c(O)cc(O)cc1O,-0.8,-1.43*,.,.,-25.0,.,0.00545,0.00511,0.025*,0.00809,?,0.0109
CCCOC1CCCN(C(=O)CCc2nnc(CCCCc3ccccc3)o2)C1 (stereo not drawn),-6.4,-0.9,8.6,-3.9,-12.4,-1.63,.,.,.,.,.,.
COc1cc(-c2c(C#N)c(=O)[nH]c3c2c(C)nn3-c2ccccc2)ccc1O,16.5,-4.98*,39.2,-2.8,-7.5,0.493,0.00783,0.00408,0.0295,0.00668,?,0.0093
COC(=O)C(Cc1ccc(O)cc1)NC(=O)c1ccccc1 (stereo not drawn),2.7,.,-8.8,-0.8,-5.8,-0.115,.,.,.,.,.,.
O=C(Nc1nnc(C2CC2)o1)c1ccc(S(=O)(=O)N2CCCc3ccccc32)cc1,2.5,4.41*,62.9*,.,6.4,.,0.0124*,0.0255*,0.0319,0.012*,?,0.0113
Cc1cc(C)c(C#N)c(N2CCN(Cc3ccccc3)CC2)n1,-16.2,-3.73*,5.0,-6.9,2.5,-0.214,0.0168,0.00423,?,0.00671,0.0141,0.00982
Cc1cc(N)n(-c2ccccn2)n1,-11.8,1.47,.,-10.8,-20.0,.,.,.,.,.,.,.
C=CCc1cccc2cc(C(=O)NNC(=O)c3ccncc3)c(=O)oc12,-9.9,4.79*,-14.8,1.9,-1.6,-1.82,0.00584,0.0043,0.0291,0.00758,0.0182,0.0102
Cc1ccc(S(=O)(=O)NCc2ccc(C(=O)N3CCN(Cc4ccccc4)CC3)cc2)cc1,3.5,-2.62*,11.5,-7.2,-12.8,-1.79,0.00614,?,0.0269*,0.0072,?,0.0103
O=C(NNS(=O)(=O)c1ccc2ccccc2c1)C1CCN(Cc2ccccc2)CC1,-3.2,.,3.7,-5.1,-12.2,.,0.00649,0.00459,0.0264,0.00703,?,0.0106
N#Cc1nc(Cc2cccc3ccccc23)oc1NCCN1CCOCC1,37.2,-4.48*,-19.1,7.6,-9.9,-1.76,0.00594,0.0047,0.0234*,0.00686,?,0.0105
COc1ccc(C(c2nnnn2C(C)(C)C)N2CCN(c3nc4ccccc4s3)CC2)cc1 (stereo not drawn),3.1,-0.453,34.8,-10.2,-4.1,.,.,.,.,.,.,.
